Results on one compound are retold here after ChEMBL document CHEMBL5678799 (Biochem J, 2009).

The source made the active and inactive calls. The calls are words filed in the database; no cut-off is given here.

The target of data set [1] is Tyrosine-protein kinase BTK (Homo sapiens) (UniProt Q06187). Description: Inhibition of recombinant human N-terminal His6-tagged BTK (2 to 659 residues) expressed in baculovirus infected Sf21 cells assessed as remaining activity at 1 uM using KVEKIGEGTYGVVYK as substrate incubated for 30 mins in presence of [gamma-33P]ATP by filter binding method relative to control. The gist of the method:
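Incubation was 30 min at room temperature (21 °C) under conditions linear with time and enzyme amount. Activity is reported as percent of control lacking compound, triplicate mean ± S.D.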

Data set [2] concerns the target Calcium/calmodulin-dependent protein kinase type 1 (Homo sapiens) (UniProt Q14012). Description: Inhibition of recombinant human N-terminal GST-tagged CAMK1alpha (2 to 369 residues) expressed in Escherichia coli assessed as remaining activity at 1 uM using YLRRRLSDSNF as substrate incubated for 30 mins in presence of [gamma-33P]ATP by filter binding method relative to control. Summed up: (§1)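 Run robotically for 30 min at 21 °C under linear conditions. Compound at 1 or 10 µM. Percentage activity remaining versus control without compound, triplicate mean ± S.D.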

For data set [3], the target named is Mitogen-activated protein kinase 15 (Homo sapiens) (UniProt Q8TD08). Description: Inhibition of recombinant human N-terminal His6-tagged ERK8 (2 to 544 residues) expressed in baculovirus infected Sf21 cells assessed as remaining activity at 1 uM using MBP as substrate incubated for 30 mins in presence of [gamma-33P]ATP by filter binding method relative to control. The gist of the method:
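Radiometric kinase panel run robotically at room temperature (21 °C) for 30 min, linear in time and enzyme. […] Activity is expressed as percent of control without compound, from triplicate determinations ± S.D.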

The target of data set [4] is Serine/threonine-protein kinase Nek6 (Homo sapiens) (UniProt Q9HC98). Description: Inhibition of recombinant human His6-tagged NEK6 (8 to 313 residues) expressed in baculovirus infected Sf21 cells assessed as remaining activity at 1 uM using FLAKSFGSPNRAYKK as substrate incubated for 30 mins in presence of [gamma-33P]ATP by filter binding method relative to control. Summed up:
as §1

Data set [5] deals with Tyrosine-protein kinase SYK (Homo sapiens) (UniProt P43405). Description: Inhibition of recombinant human N-terminal His6-tagged SYK (1 to 635 residues) expressed in baculovirus infected Sf21 cells assessed as remaining activity at 1 uM using Poly (Glu,Tyr) as substrate incubated for 30 mins in presence of [gamma-33P]ATP by filter binding assay relative to control.
Data set [6] deals with Casein kinase I isoform delta (Homo sapiens) (UniProt P48730). Description: Inhibition of recombinant human N-terminal GST-tagged CK1delta (1 to 415 residues) expressed in Escherichia coli assessed as remaining activity at 10 uM using RRKDLHDDEEDEAMSITA as substrate incubated for 30 mins in presence of [gamma-33P]ATP by filter binding method relative to control. The gist of the method:
(§2)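 Robotic radiometric panel assay, 30 min at room temperature (21 °C), with 10 mM magnesium acetate. […] Compound at 1 or 10 µM. Residual activity expressed relative to compound-free control; triplicate average ± S.D.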

The target in data set [7] is Fibroblast growth factor receptor 1 (Homo sapiens) (UniProt P11362). Description: Inhibition of recombinant human N-terminal His6-tagged FGFR1 (400 to 820 residues) expressed in baculovirus infected Sf21 cells assessed as remaining activity at 10 uM using Poly(Glu,Tyr) as substrate incubated for 30 mins in presence of [gamma-33P]ATP by filter binding method relative to control. The gist of the method:
(§3)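 Panel assays were run for 30 min at 21 °C, within the linear range for time and enzyme. […] Results are percent activity remaining relative to compound-free control, averaged from triplicate ± S.D.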

Data set [8] deals with Insulin receptor (Homo sapiens) (UniProt P06213). Description: Inhibition of recombinant human N-terminal His6-tagged IR (1001 to 1382 residues) expressed in baculovirus infected Sf21 cells assessed as remaining activity at 10 uM using KKSRGDYMTMQIG as substrate incubated for 30 mins in presence of [gamma-33P]ATP by filter binding method relative to control.
For data set [9], the target named is 3-phosphoinositide-dependent protein kinase 1 (Homo sapiens) (UniProt O15530). Description: Inhibition of recombinant human His6-tagged PDK1 (52 to 556 residues) expressed in baculovirus infected Sf21 cells assessed as remaining activity at 10 uM using PDKtide as substrate incubated for 30 mins in presence of [gamma-33P]ATP by filter binding method relative to control. Summed up:
as §2

In data set [10] the target is Vascular endothelial growth factor receptor 1 (Homo sapiens) (UniProt P17948). Description: Inhibition of recombinant human N-terminal GST-tagged VEGFR1 (784 to 1338 residues) expressed in baculovirus infected Sf21 cells assessed as remaining activity at 10 uM using KKKSPGEYVNIEFG as substrate incubated for 30 mins in presence of [gamma-33P]ATP by filter binding assay relative to control. The gist of the method: as §3

For data set [11], the target named is Sphingosine kinase 1 (Homo sapiens) (UniProt Q9NYA1). Description: Inhibition of SPHK1 (unknown origin) assessed as remaining activity at 10 uM using sphingosine as substrate incubated for 30 mins in presence of ATP relative to control. The gist of the method:
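SPHK1 assayed with 10 μM sphingosine, 10 μM ATP in 50 mM Tris/HCl pH 7.5, 150 mM NaCl, 5 mM MgCl2, 1 mM EGTA, 1 mM DTT, 30 min at room temperature. ATP remaining read by Kinase-Glo Plus luminescence after 10 min. Activity as % of control, triplicate.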

Data set [12] deals with MEF. Description: Inhibition of mTORC2 in serum starved mLST8 knockout MEF cells assessed as reduction IGF1-stimulated AKT phosphorylation at Thr308 residue at 100 to 1000 nM incubated for 20 mins by immunoblot analysis. Particulars: Mus musculus, dose 100-1000 nM. Format: cell-based. The gist of the method:
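Serum withdrawn 16 h. Inhibitor or vehicle given 30 min before stimulation with 50 ng/ml IGF-1 for 20 min. Lysed in Tris lysis buffer and immunoblotted for Akt Thr308 phosphorylation with ECL detection. Applies to HEK-293 and to wild-type, Rictor, Sin1 or mLST8 knockout MEFs. Three independent experiments.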

In data set [13] the test system is MEF. Description: Induction of cell cycle arrest in MEF cells assessed as accumulation at S phase at 3 uM incubated for 1 to 3 days by propidium iodide staining based flow cytometric analysis (reference value: 61.5 +/- 0.78%). Particulars: mouse, time 1-3 day. The data set is classed as toxicity.
Data set [14] addresses T1, mTORC1 (Homo sapiens) (UniProt P42345+Q8N122+Q9BVC4). The conditions noted are these: HEK293, dose 30-1000 nM, time 30.0 min.
The target of data set [15] is T1, mTORC1 (Homo sapiens). The conditions noted are these: HEK293, dose 100-300 nM, time 30.0 min.
The target of a further data set is mTORC2 (Homo sapiens) (UniProt P42345+Q6R327+Q9BVC4+Q9BPZ7). The conditions noted are these: HEK293, dose 100-1000 nM, time 12-48 hrs.

Sequence of Casein kinase I isoform delta (Homo sapiens) (P48730 whole entry, looked up, the tested form may be a part, canonical isoform): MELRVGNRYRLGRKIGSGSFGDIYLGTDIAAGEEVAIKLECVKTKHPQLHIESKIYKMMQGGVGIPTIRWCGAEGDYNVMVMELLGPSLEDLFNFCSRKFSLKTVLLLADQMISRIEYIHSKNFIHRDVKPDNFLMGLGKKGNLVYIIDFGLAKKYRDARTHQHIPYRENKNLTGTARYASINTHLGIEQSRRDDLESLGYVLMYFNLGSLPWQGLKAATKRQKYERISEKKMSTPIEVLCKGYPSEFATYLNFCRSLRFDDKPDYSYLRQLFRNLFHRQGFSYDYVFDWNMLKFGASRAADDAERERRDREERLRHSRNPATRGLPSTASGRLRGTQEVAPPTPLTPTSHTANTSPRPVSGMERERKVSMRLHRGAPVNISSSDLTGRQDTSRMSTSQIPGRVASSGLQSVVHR
Sequence of 3-phosphoinositide-dependent protein kinase 1 (Homo sapiens) (O15530 whole entry, the tested form may be a part): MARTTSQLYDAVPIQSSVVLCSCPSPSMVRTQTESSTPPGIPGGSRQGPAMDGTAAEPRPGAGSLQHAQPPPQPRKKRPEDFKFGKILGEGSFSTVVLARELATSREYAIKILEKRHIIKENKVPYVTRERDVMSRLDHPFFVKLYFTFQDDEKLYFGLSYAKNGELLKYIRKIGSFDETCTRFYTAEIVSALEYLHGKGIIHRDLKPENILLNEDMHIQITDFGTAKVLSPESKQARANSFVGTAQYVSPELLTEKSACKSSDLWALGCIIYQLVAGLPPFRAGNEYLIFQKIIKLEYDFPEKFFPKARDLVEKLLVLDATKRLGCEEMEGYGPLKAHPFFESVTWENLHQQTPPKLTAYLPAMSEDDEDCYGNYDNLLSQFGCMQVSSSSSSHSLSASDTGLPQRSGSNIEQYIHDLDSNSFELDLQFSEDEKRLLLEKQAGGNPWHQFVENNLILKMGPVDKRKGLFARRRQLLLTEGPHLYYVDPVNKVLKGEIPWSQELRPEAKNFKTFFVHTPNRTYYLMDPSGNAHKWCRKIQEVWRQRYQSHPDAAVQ
Sequence of Tyrosine-protein kinase BTK (Homo sapiens) (Q06187 whole entry, the tested form may be a part): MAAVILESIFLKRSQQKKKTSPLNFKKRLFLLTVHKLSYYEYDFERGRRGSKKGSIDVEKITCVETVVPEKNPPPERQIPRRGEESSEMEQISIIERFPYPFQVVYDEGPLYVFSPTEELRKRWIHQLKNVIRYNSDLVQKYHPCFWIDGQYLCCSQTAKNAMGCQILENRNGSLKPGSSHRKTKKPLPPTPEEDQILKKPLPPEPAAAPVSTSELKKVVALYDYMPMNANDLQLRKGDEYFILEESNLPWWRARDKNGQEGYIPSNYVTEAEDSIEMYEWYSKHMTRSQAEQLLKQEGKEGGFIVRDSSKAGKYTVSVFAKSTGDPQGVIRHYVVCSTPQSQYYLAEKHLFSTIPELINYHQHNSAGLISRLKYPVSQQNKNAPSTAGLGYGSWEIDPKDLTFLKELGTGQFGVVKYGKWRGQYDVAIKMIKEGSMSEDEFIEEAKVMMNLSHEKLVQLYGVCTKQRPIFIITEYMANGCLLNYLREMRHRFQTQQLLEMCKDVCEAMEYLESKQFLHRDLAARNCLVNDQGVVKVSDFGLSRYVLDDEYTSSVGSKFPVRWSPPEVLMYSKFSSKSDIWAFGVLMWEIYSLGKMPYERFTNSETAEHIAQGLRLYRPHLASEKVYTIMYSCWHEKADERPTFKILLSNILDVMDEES
Sequence of Vascular endothelial growth factor receptor 1 (Homo sapiens) (P17948 whole entry, the tested form may be a part): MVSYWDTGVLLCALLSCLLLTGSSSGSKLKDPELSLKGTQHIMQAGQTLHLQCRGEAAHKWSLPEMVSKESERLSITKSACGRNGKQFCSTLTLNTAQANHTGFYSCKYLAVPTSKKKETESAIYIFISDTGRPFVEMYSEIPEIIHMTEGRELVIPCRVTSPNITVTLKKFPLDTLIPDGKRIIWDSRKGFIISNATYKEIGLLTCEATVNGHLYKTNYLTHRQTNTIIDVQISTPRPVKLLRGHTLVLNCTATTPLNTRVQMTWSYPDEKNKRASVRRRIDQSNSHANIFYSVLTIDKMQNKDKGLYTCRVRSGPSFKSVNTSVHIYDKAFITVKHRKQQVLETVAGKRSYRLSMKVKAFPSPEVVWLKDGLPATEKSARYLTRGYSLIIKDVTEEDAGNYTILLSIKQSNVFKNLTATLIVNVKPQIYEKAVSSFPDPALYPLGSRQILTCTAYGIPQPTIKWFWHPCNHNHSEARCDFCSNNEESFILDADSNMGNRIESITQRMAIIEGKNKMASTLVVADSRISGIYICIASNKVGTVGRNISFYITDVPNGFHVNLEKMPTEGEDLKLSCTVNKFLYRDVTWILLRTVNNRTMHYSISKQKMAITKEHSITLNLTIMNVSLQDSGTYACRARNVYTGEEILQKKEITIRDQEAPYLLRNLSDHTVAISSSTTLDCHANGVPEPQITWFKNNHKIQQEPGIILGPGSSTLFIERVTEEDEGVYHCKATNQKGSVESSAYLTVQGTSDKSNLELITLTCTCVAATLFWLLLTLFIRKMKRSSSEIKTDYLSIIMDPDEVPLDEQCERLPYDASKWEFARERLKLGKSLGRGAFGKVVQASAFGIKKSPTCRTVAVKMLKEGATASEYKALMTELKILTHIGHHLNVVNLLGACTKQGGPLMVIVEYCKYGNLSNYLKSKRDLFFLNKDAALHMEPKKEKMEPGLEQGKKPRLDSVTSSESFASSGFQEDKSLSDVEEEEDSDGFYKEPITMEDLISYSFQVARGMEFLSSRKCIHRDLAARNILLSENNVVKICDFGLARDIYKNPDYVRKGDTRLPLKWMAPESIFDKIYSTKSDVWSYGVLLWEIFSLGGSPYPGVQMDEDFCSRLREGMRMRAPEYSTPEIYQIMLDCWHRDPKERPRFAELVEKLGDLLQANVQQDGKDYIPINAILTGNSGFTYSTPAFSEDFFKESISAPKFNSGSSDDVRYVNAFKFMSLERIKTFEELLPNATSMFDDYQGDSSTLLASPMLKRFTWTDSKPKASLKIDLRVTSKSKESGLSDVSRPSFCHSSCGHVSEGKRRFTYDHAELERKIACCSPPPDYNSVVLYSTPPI
Sequence of Insulin receptor (Homo sapiens) (P06213 28-758 limits assumed): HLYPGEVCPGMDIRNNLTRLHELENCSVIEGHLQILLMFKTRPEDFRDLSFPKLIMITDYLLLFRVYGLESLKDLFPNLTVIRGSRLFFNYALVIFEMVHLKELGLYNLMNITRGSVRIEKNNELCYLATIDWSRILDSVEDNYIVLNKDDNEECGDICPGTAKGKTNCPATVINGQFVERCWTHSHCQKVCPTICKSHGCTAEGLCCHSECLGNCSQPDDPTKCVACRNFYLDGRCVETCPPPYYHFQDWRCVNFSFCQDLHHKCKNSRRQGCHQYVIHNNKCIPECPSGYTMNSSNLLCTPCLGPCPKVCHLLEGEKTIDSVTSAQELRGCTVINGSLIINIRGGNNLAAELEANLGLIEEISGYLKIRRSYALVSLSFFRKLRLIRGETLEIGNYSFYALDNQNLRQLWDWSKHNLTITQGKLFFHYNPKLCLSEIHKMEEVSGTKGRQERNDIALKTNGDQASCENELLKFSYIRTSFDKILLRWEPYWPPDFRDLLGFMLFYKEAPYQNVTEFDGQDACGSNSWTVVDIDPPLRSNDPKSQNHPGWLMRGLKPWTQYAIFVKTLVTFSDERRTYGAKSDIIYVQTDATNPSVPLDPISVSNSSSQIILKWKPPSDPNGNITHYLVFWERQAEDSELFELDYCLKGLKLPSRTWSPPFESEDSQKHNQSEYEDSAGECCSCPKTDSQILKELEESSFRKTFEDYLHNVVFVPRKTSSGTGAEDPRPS
Sequence of Insulin receptor (Homo sapiens) (P06213 763-1382 limits assumed): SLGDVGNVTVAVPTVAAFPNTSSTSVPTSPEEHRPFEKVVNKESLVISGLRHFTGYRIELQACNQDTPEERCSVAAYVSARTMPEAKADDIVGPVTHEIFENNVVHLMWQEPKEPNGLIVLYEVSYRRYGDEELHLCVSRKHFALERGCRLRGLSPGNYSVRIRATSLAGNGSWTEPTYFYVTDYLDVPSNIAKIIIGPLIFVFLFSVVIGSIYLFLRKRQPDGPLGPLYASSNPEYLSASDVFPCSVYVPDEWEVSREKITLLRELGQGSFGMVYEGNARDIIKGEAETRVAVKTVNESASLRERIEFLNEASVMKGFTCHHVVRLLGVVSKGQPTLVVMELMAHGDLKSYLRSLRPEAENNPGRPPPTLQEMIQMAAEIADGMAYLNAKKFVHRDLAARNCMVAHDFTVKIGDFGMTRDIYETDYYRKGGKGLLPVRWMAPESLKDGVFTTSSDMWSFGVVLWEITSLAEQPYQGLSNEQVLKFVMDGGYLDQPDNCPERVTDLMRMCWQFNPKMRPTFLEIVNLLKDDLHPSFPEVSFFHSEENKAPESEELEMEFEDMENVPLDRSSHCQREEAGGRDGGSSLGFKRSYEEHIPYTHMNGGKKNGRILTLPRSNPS
Sequence of Mitogen-activated protein kinase 15 (Homo sapiens) (Q8TD08 whole entry, the tested form may be a part): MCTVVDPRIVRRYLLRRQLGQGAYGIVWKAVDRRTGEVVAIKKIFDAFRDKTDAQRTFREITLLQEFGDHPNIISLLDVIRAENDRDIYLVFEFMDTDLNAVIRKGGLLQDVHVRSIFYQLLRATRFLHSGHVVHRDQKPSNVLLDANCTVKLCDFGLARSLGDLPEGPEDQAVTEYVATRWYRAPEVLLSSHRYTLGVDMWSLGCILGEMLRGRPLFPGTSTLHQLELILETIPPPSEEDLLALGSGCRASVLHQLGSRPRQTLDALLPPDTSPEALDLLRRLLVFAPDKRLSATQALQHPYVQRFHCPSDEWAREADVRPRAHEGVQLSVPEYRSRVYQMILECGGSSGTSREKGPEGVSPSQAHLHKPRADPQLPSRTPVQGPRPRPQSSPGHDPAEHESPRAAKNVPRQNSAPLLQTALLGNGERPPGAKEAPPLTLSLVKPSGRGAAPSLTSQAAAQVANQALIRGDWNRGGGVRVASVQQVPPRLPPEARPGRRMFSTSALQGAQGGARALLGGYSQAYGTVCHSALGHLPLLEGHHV

For `COc1ccc(-c2ccc3c(N4CCOCC4)nc(N4C[C@@H](C)O[C@@H](C)C4)nc3n2)cc1CO` [Ku-0063794], the Activity in [1] amounted to 85%; in [2], 96%; in data set [3], 88%; in data set [4] it was 74%; in data set [5], 88%; in data set [6], 109%. Also, the Activity is 87% in [7]; 67% in data set [8]; 91% in data set [9]; 92% in [10]; 99% in data set [11]; 46.9% in the data set on MEF [13]. Moreover, the inhibition result with MEF [12], on mTORC1 (Homo sapiens) [14] and at mTORC2 (Homo sapiens) was “Active” in each case. At mTORC1 (Homo sapiens) [15], the inhibition amounted to 100%.
